A selection: hits, their analogues and other compounds. The true share with any hit is near 2.9%.
SENP6 inh: SENP6 protease inhibitors, primary screen, biochemical, luminescence, uHTS; Recombinant SENP6 catalytic domain, aminoluciferin luminescence; inhibition, % at 10 µM; 330,000 tested, 1.8% active;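 active = inhibition above about 50% at the single tested dose, limit read from the data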
SENP8 block-1: human SENP8 protease inhibitors, primary screen, biochemical, fluorescence, Nedd8 protein substrate, uHTS; Sentrin-specific protease 8 (Homo sapiens), Q96LD8; recombinant SENP8; inhibition, % at 20 µM; 360,000 tested, 0.64% active; AID 602440, 2012; in the data active = inhibition mostly above about 40%, no sharp cut-off; inactive = mostly below about 27%
Target sequence (Q96LD8 whole entry, looked up): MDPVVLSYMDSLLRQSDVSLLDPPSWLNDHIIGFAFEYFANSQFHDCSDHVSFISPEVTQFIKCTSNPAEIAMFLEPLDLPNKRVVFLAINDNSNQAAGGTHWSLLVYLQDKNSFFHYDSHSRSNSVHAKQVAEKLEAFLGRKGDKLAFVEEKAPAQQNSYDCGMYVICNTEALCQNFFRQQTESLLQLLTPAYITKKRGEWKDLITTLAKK
SENP1 FRET inh: human SENP1 catalytic domain inhibitors, primary screen, biochemical, FRET, uHTS | 360,000 tested, 0.21% active | inhibition, % at 10 µM | Sentrin-specific protease 1 (Homo sapiens), Q9P0U3 | recombinant SENP1 catalytic domain, CyPet-SUMO1-YPet FRET cleavage;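 active = inhibition at least 30% at 10 µM, raw YFP signal under a set limit, fluorescence ratio 0.5 to 1.5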
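Test system: recombinant human SENP1 catalytic domain, His6-tagged / Medium: pH 8 Tris buffer with EDTA, NaCl, BME, BSA, NP40, catalase / Also added: SUMO1 FRET substrate flanked by Cypet and Ypet, 25 nM / Times: 50 min reaction at room temperature / Signal: FRET, CFP and YFP emission / Control set: no-enzyme low control and enzyme-plus-DMSO high control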
SENP8 block-2: SENP8 protease inhibitors, primary screen, biochemical, luminescence | Sentrin-specific protease 8 (Homo sapiens), Q96LD8 | purified SENP8, Z-RLRGG-aminoluciferin cleavage | inhibition, % at 10 µM | 330,000 tested, 1.2% active; in the data active = inhibition above about 50%
HSP90 refold inh: HSP90 inhibitors, primary screen, cell lysate, luminescence; Heat shock protein HSP 90 (rabbit reticulocyte lysate; luciferase refolding); Rabbit reticulocyte lysate, luciferase refolding luminescence, 3 h; inhibition, % at 5.6 µM; 290,000 tested, 0.91% active;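 active = inhibition above the screen-wide mean plus 3 SD, computed separately per campaign, cut at about 16% in these data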;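 note: inhibitors lower the luminescence because luciferase stays unfolded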
SENP7 block: SENP7 protease inhibitors, primary screen, biochemical, luminescence, uHTS. Sentrin-specific protease 7 (Homo sapiens), Q9BQF6. recombinant SENP7, Z-RLRGG-aminoluciferin luminescence, 40 min. inhibition, % at 5 µM. 330,000 tested, 1.5% active. AID 434973, 2010;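 active = inhibition above about 50% at the single test dose, limit read from the data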
Target sequence (Q9BQF6 706-1050 limits assumed): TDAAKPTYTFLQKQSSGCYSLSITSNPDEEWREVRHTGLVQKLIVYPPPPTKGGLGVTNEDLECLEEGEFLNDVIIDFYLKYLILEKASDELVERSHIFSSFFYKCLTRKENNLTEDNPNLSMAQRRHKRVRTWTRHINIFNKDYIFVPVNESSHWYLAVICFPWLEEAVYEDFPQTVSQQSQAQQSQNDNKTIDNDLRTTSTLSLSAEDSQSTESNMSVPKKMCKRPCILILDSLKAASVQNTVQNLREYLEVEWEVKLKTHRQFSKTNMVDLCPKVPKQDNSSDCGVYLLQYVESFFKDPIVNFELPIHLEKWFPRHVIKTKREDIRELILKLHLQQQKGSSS
SENP1 inh conf: human SENP1 catalytic domain inhibitors, confirmation, biochemical, FRET endpoint, single concentration; shares compounds with SENP1 FRET inh; recombinant SENP1, CyPet-SUMO1-YPet FRET cleavage; inhibition, % at 10 µM; 520 tested, 34% active; in the data active = inhibition mostly above about 35%, no sharp cut-off; inactive = mostly below about 32%
SENP1 kinetic: human SENP1 catalytic domain inhibitors, confirmation, biochemical, kinetic FRET, single concentration. shares compounds with SENP1 FRET inh. 520 tested, 26% active. inhibition, % at 10 µM. recombinant SENP1, CyPet-SUMO1-YPet FRET kinetic cleavage; in the data active = inhibition mostly above about 32%, no sharp cut-off; inactive = mostly below about 29%
Each line names hits and unclear results; the compound was inactive in the other large screens (follow-up assays come after a bar, where shown).

O=C(Nc1cccc(S(=O)(=O)Nc2ccc(Cl)cc2)c1)c1ccc[n+]([O-])c1	none
Cc1nc(C)c(C(=O)OCC(=O)Nc2ccccc2SCC#N)s1	SENP1 FRET inh 45 (no result: HSP90 refold inh) | SENP1 inh conf inactive | SENP1 kinetic inactive
Cc1cc(Br)ccc1NC(=O)CNC(=O)CN(C)C1CCS(=O)(=O)C1 (stereo not given)	none (no result: HSP90 refold inh)
COc1ccccc1N1C(=O)S/C(=C\c2ccc(C)s2)C1=O	SENP1 FRET inh 40 | SENP1 inh conf inactive | SENP1 kinetic inactive
COc1ccc(-c2csc(C)n2)cc1	none
O=C(C[n+]1cc(Br)cc2ccccc21)c1ccc(Cl)cc1	SENP1 FRET inh 44 | SENP1 inh conf inactive | SENP1 kinetic inactive
Cc1cc(C)n(C(C[N+](=O)[O-])c2ccc(Cl)cc2)n1 (stereo not given)	none
CC1(C)SC(=S)N(/N=C/c2ccc(O)cc2)C1N(O)C(=O)Nc1ccc([N+](=O)[O-])cc1 (stereo not given)	none
Nc1nc(SCc2ccc(Cl)cc2Cl)nc2nc3c(cc12)CCCC3	none
CCOC(=O)CSc1nc2cc(C)ccc2cc1C#N	SENP1 FRET inh 55 | SENP1 inh conf inactive | SENP1 kinetic inactive
Cc1nc(C)c(C(=O)OCC(=O)Nc2ccccc2)s1	none (no result: HSP90 refold inh)
O=C(NN1C(=O)C2C(c3ccccc3)C=CC(c3ccccc3)C2C1=O)c1ccccc1 (stereo not given)	SENP1 FRET inh 41 | SENP1 inh conf inactive | SENP1 kinetic inactive
O=c1c2ccc(F)cc2sn1-c1ccccc1	none (no result: SENP6 inh, SENP8 block-2, HSP90 refold inh, SENP7 block)
O=C(OCC(=O)N1CCCc2ccccc21)c1c(F)cccc1F	none (no result: HSP90 refold inh)
COc1ccc(O)c(C(=O)c2cc(C#N)c(=O)n(CC3CCCO3)c2)c1 (stereo not given)	SENP1 FRET inh 39 | SENP1 inh conf inactive | SENP1 kinetic 36
O=C(C[n+]1cc(Br)cc2ccccc21)c1ccc(Br)cc1	SENP1 FRET inh 52 | SENP1 inh conf inactive | SENP1 kinetic inactive
Cc1sc(-c2ccccn2)nc1OC(=O)c1cccc(Cl)c1Cl	SENP1 FRET inh 36 | SENP1 inh conf inactive | SENP1 kinetic 50
Nc1ccccc1C=C1Cc2ccccc2C1=O	SENP1 FRET inh 56 (no result: SENP6 inh, SENP8 block-2, HSP90 refold inh, SENP7 block) | SENP1 inh conf inactive | SENP1 kinetic inactive
CC1(C(=O)NCc2cccc3ccccc23)CCN1Cc1cccc2c1OCO2 (stereo not given)	none (no result: SENP6 inh, SENP8 block-2, HSP90 refold inh, SENP7 block)
O=c1c(Cl)c(NCCO)cnn1-c1cccc(Cl)c1	none
O=C(CNS(=O)(=O)c1ccccc1F)NNC(=O)c1ccc(Br)cc1	none (no result: HSP90 refold inh)
CN(CCO)CCC(=O)NC1(C)CS(=O)(=O)CC1S(=O)(=O)O (stereo not given)	none
CC1CCCCC1NC(=O)COC(=O)COc1ccccc1Cl (stereo not given)	none
CC(C)(C)CNc1cc(N2CCCC2)ccc1[N+](=O)[O-]	none
Cc1ccc2n(n1)c(=O)c(Cc1ccccc1)c([O-])[n+]2-c1ccccc1	SENP1 FRET inh 35 | SENP1 inh conf 53 | SENP1 kinetic 35
CC(Nc1cc(N2CCNCC2)ccc1[N+](=O)[O-])c1ccccc1 (stereo not given)	none
O=c1c2ccccc2nc(/C=C/c2cc(Br)ccc2O)n1CCO	SENP1 FRET inh 76 (no result: HSP90 refold inh) | SENP1 inh conf 84 | SENP1 kinetic 45
CC1(C)CC(=O)C=C(c2ccc(-c3ccc4[nH]ccc4c3)cc2)C1=O	SENP1 FRET inh 29 (no result: SENP6 inh, SENP8 block-2, HSP90 refold inh, SENP7 block) | SENP1 inh conf inactive | SENP1 kinetic inactive
CN1/C(=C/C=C(C#N)C#N)C(C)(C)c2ccccc21	none
CN(C)C(=O)CSc1ccc(S(=O)(=O)N2CCCC2)cn1	SENP1 FRET inh 39 (no result: HSP90 refold inh) | SENP1 inh conf 44 | SENP1 kinetic 42
O=C(O)c1ccccc1-c1ccccc1C(=O)Nc1ccc2c(c1)CCC2	none
CCC1Sc2ccc(S(=O)(=O)CCC(=O)Nc3cccc(Br)c3)cc2NC1=O (stereo not given)	none
O=C1CC(c2ccccc2)Cc2nc3nc(C(F)(F)F)nn3cc21 (stereo not given)	SENP1 FRET inh 63 | SENP1 inh conf inactive | SENP1 kinetic inactive
CCOC(=O)c1c2c3c(c(Cl)ccc3[nH]c1=O)C(=O)c1ccccc1-2	SENP1 FRET inh 57 | SENP1 inh conf 40 | SENP1 kinetic inactive
COC(=O)C1=C(C)N(Cc2ccco2)C(=O)/C1=C\c1ccc(N(C)C)cc1	SENP1 FRET inh 46 | SENP1 inh conf inactive | SENP1 kinetic inactive
COc1ccc(/C=C2\CCC(C3CCCC3)C2=O)cc1OC (stereo not given)	none
CC1=Nc2ccccc2N=C(N)C1c1ccccc1 (stereo not given)	SENP1 FRET inh 36 | SENP1 inh conf inactive | SENP1 kinetic inactive
Cc1ccc(NC(=O)C2CCN(S(=O)(=O)c3ccc4c(c3)CCCC(=O)N4)CC2)c(Br)c1	none
N#CC1=C(N)Oc2cc(Nc3ccccc3)ccc2C1c1ccncc1 (stereo not given)	SENP1 FRET inh 77 | SENP1 inh conf 31 | SENP1 kinetic inactive
O=C1S/C(=C\c2ccc(O)c([N+](=O)[O-])c2)C(=O)N1c1ccccc1Cl	none
COc1ccc(/C=C/C(=O)Nc2ccc(OC)cc2[N+](=O)[O-])cc1	SENP1 FRET inh 64 | SENP1 inh conf inactive | SENP1 kinetic inactive
Cc1c(C(=O)NNC(=S)Nc2ccc(S(N)(=O)=O)cc2)oc2ccccc12	none
CN1C(=O)/C(=C\c2cccc(OCc3ccccc3)c2)SC1=S	none
Cc1ccc(-c2ccc(SCC(=O)N3CCN(c4ccccc4)CC3)nn2)cc1	SENP1 FRET inh 32 | SENP1 inh conf inactive | SENP1 kinetic inactive
COCCNC(=O)C1(C)CCCN(C(=O)c2ccc3c(c2)CCO3)C1 (stereo not given)	none (no result: SENP6 inh, SENP8 block-2, HSP90 refold inh, SENP7 block)
O=C(NN1C(=O)C2C(c3ccccc3)C=CC(c3ccccc3)C2C1=O)c1cccc(Br)c1 (stereo not given)	SENP1 FRET inh 40 | SENP1 inh conf inactive | SENP1 kinetic inactive
